In the library only some 3.2% were active in any assay of this set; here they are far more common.
zfTRPN1 agonist – zebrafish TRPN1 (NompC) channel agonism. HEK293 zebrafish TRPN1-YFP, Fluo-8 calcium fluorescence; 100% = response to 87 µM carbachol. activation, % at 3 µM. hit rate 0.18% among 220,000;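 active means activation above its plate's cutoff, the mean activation of test wells on that plate plus 3 SD, cut at about 19% in these data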;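 further: 0% = DMSO alone and 100% = 87 µM carbachol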
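Control set: carbachol 87 µM as high control, DMSO as low control; system: HEK293 stable line with zebrafish TRPN1-YFP; read-out: % activation versus carbachol response; detection: intracellular calcium fluorescence with Fluo-8; doses: single test compound dose, 3 µM nominal, 0.3% DMSO; schedule: dye 1 h 37 °C plus 30 min RT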
CHO parental Ca – signal in parental CHO cells, OX1R antagonist counter-screen; inhibition, % at 5.6 µM; parental CHO-K1, ATP-induced calcium, Fluo-8 fluorescence; hit rate 0.63% among 330,000;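 active means inhibition above that plate's mean sample inhibition plus 3 SD, cut at about 26% in these data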;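 further: 0% = ATP-challenged DMSO wells and 100% = DMSO wells without ATP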
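Test system: untransfected parental CHO cell line. Compound: one dose, 5.6 µM nominal. Detection: intracellular calcium via Fluo-8 no-wash fluorescent dye. Measure: % inhibition. Benchmarks: ATP-challenged DMSO wells low, unchallenged DMSO wells high.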
OX1R antag-1 – antagonists of human orexin 1 receptor | O43613 | CHO/OX1R cells, Fluo-8 calcium fluorescence, orexin A | AID 434989 | inhibition, % at 5 µM | hit rate 0.43% among 330,000;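 active means inhibition above its plate's threshold, mean inhibition of all tested compounds on the plate plus 3 SD, cut at about 37% in these data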;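 further: 0% = orexin A challenge wells and 100% = SB-334867-A antagonist wells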
OX1R antag-2 – antagonists of human orexin 1 receptor (OX1R); O43613; OX1R-expressing cells, FRET antagonist read-out; inhibition, % at 6.6 µM; hit rate 1.8% among 330,000; AID 485270; in the data active means inhibition mostly above about 38%, no sharp cut-off; inactive means mostly below about 40%;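 further: 0% = agonist challenge alone and 100% = reference antagonist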
GPR7 antag – antagonists of human GPR7 (neuropeptides B/W receptor 1). P48145. GPR7-expressing cells, fluorescence antagonist assay. inhibition, % at 4.4 µM. hit rate 1.1% among 290,000; in the data active means inhibition above about 16%, passing the limit was not always enough;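 further: cells stimulated with the agonist NPW; 0% = agonist with vehicle and 100% = vehicle without agonist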
Target sequence (P48145 whole entry, looked up): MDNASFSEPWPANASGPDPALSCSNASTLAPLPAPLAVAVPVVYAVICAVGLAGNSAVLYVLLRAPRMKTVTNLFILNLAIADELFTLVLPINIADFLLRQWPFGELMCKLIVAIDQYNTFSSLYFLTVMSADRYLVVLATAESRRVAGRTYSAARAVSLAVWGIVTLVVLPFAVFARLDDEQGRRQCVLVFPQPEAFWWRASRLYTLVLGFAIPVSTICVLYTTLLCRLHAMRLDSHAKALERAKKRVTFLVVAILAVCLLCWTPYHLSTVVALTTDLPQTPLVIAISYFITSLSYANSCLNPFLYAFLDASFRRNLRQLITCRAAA
TRPML3 agonist – activates the human TRPML3 channel; hit rate 0.29% among 220,000; activation, % at 3 µM; Q8TDD5; AID 1448; HEK293 TRPML3-YFP, Fluo-8 calcium fluorescence; 100% = the carbachol control signal;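 active means activation above its plate's cutoff, the mean activation of the plate's test wells plus 3 SD, cut at about 12% in these data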;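 further: 0% = DMSO only wells and 100% = carbachol wells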
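Test system – HEK293 line with stable expression of human TRPML3-YFP channel · Control set – carbachol 87 µM final as high control (100%), DMSO as low control (0%) · Signal – Fluo-8 calcium dye fluorescence, ex 470-495, em 515-575 nm · Incubation – 1-h 37 °C dye load, 5-s basal, 120-s post-compound reads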
* hit, by the source's call; · = not tested or not shown.

SMILES	zfTRPN1 agonist	CHO parental Ca	OX1R antag-1	OX1R antag-2	GPR7 antag	TRPML3 agonist
Cc1ccc2c(CNCc3ccccc3)cc(=O)oc2c1	·	-17	-10	11	3	·
CCOC(=O)CC(=O)c1sc2c(c1N)c(=O)[nH]c(=O)n2-c1ccc(OC)cc1	·	-3	-5	7	-6	·
CCOC(=O)C1=C(C)c2ccccc2OC1(CC)C(=O)OCC (centres undefined)	·	-20	-15	10	·	·
CCOC(=O)C1CCCN(C(=O)c2ccc(C(=O)c3ccccc3)cc2)C1 (centres undefined)	·	-21	-37	5	·	·
O=C(CN1CCN(Cc2ccc(F)cc2)C1=O)NC1CCCC1	1	2	-6	0	-10	1
Cc1c(/C=C/C(=O)c2ccccc2)cnn1C	0	-2	1	41*	-5	0
Cn1cc([N+](=O)[O-])c(C(=O)Nc2nccs2)n1	-1	-3	4	44	9	0
O=[N+]([O-])c1c(NCCCO)cc(N2CCCCCC2)c2nonc12	·	-15	-38	37*	-8	·
COc1cccc(C2=NN(C(=O)CCCC(=O)O)C(c3cccs3)C2)c1 (centres undefined)	0	-10	-16	14	-14	0
Cc1ccc(C)c(N(C(=O)Cc2cccs2)C(C(=O)NC2CCCC2)c2ccc(C)o2)c1 (centres undefined)	1	-8	-16	11	-7	1
CNCc1ccccc1Sc1ccc(O)c(O)c1	-1	-2	-12	17	-12	0
COc1ccc(OC)c(Nc2cc3ccccc3c(=O)[nH]2)c1	·	-11	-21	68*	·	·
S=c1nc2ccccc2c2nc(-c3ccccc3Cl)[nH]n12	·	-7	-6	57*	28	·
C/C(=N\Nc1ccc([N+](=O)[O-])cc1)c1cc2ccccc2o1	2	41*	55*	55*	-4	2
O=C(Nc1cccc(C(F)(F)F)c1)C1CCCN1S(=O)(=O)c1cccc2cccnc12 (centres undefined)	3	-20	80*	91*	-19	1
COc1ccc([C@@H]2CC=C(C(=O)O)[C@H](c3ccc(Cl)cc3)N2S(=O)(=O)c2ccccc2C)cc1	·	-26	-14	48*	·	·
O=C(C1CCCN1S(=O)(=O)c1cccc2cccnc12)N1CCc2ccccc21 (centres undefined)	-1	-2	-6	47*	-2	0
CCC(=O)Nc1ccc(C2C(=O)c3ccccc3C2=O)cc1	·	-2	-24	5	15	·
O=C(NCC1CCCO1)c1cc2c([nH]c3ccccc32)c(-c2cccc(Cl)c2)n1 (centres undefined)	·	1	9	50*	-6	·
CC(=O)N(C)c1ccc(N=NC2C(=O)N(C(N)=S)N=C2C)cc1 (centres undefined)	·	-5	-3	62*	-12	·
Cc1sc2ncnc(NCC(c3ccccc3)N(C)C)c2c1C (centres undefined)	·	-12	-27	10	1	·
Cc1cccc(-n2c(C)c(-c3ccccc3)[nH]c2=S)c1	·	-3	-31	0	-2	·
CCOC(=O)c1c(C)[nH]c(C)c1C(=O)COc1ncnc2cc([N+](=O)[O-])ccc12	0	-20	-40	75*	-8	1
CC(C)(C)C(=O)NNC(=O)c1cc2sccc2s1	0	-12	-7	4	-5	1
CCOC(=O)C1CCCN(C(=O)c2cccc(S(=O)(=O)N(C)c3ccc(C)cc3)c2)C1 (centres undefined)	·	-11	31	58*	·	·
SMILES	zfTRPN1 agonist	CHO parental Ca	OX1R antag-1	OX1R antag-2	GPR7 antag	TRPML3 agonist
CCN(CC)c1ccc(C=NCCNS(=O)(=O)c2ccc(C)cc2)cc1	·	-9	-13	21	-7	·
Cc1ccc([N+](=O)[O-])c(OCCN2CCC(Cc3ccccc3)CC2)c1	1	-15	-27	10	6	1
CC1Cc2ccccc2N1C(=O)CNCCCN(C)C (centres undefined)	0	2	-6	17	-4	1
COc1ccc(S(=O)(=O)N2CCN(CC(=O)Nc3ccc(F)c(F)c3)CC2)cc1	0	-2	-4	26	30*	1
O=C1NCCC/C1=N/Nc1cc(F)ccc1F	1	-4	-9	7	-7	1
Cc1c(/C=C/C(=O)c2ccc(O)cc2)cnn1C	1	-4	-22	20	-5	1
CN(CCCC(=O)O)S(=O)(=O)c1ccc2c(c1)C(=O)c1cc(S(=O)(=O)N(C)CCCC(=O)O)ccc1-2	·	-5	-6	51*	-10	·
CCCNC(=S)N1CCN(c2nc(-c3ccc(C)cc3)cs2)CC1	·	53*	1	32	-10	·
Cc1ccccc1NC(=S)NCc1ccc(F)cc1	·	-3	-13	8	-6	·
O=C(OCCCc1cc2ccccc2c(=O)o1)c1ccccc1C(F)(F)F	·	-11	-5	3	·	·
CC(C)CN1CCC(Oc2cccc(C(=O)NCCc3ccccc3)c2)CC1	·	-19	-25	14	-6	·
CC(C)(C)c1cc[n+](C2=C([O-])c3ccccc3C(=O)/C2=N\S(=O)(=O)c2cccs2)cc1	-2	-15	-23	77*	1	0
COc1ccc(-n2c(=O)cc(N3CCN(Cc4ccccc4)CC3)[nH]c2=O)cc1	1	-9	-13	13	18*	1
Nc1c(Cl)c(Cl)nc(C(=O)OCC(=O)NC2CCCCC2)c1Cl	·	-17	1	28	-8	·
Cc1sc2ncnc(NCC(O)c3ccc([N+](=O)[O-])cc3)c2c1C (centres undefined)	·	35*	13	28	19	·
COc1ccc(S(=O)(=O)N2CC3C4C=CC(C4)C3C2)cc1 (centres undefined)	1	-6	-12	3	-3	56*
COc1cc2cc(C#N)c(SCC(=O)Nc3cc(C)on3)nc2cc1OC	·	-8	-10	47	-4	·
COc1ccc(Br)cc1/C=N/NC(=O)c1ccc(OC)c(OC)c1	1	-2	-16	43*	1	1
O=C(O)c1ccc(NCc2cccnc2)c([N+](=O)[O-])c1	·	2	-4	55*	-12	·
CCOc1ccc(CNC(=O)CN2C(=O)C(c3ccccc3)Oc3cccnc32)cc1 (centres undefined)	·	-20	-34	10	-3	·
CCN(C(=O)COC(=O)CNS(=O)(=O)c1ccc(SC)c([N+](=O)[O-])c1)C1CCCCC1	·	-18	-15	53*	·	·
O=C1c2cccc3cccc(c23)C(=O)N1Cc1cccnc1	1	-22	-13	20	-11	0
O=C(Nc1ccccc1)NC1CCS(=O)(=O)C1 (centres undefined)	-1	-5	-6	-2	-8	1
Cc1c(=O)n(OCc2cccc(F)c2)c2ccccc2[n+]1[O-]	1	-13	-17	42*	-2	0
COCCN=c1scc(C)n1/N=C/C1CC2C=CC1C2 (centres undefined)	1	-12	-22	18	-3	1

Screening results deposited in PubChem by The Scripps Research Institute Molecular Screening Center.
